In article PMC5362268 (Cell, 2017):
Several values for one entry are separate records, joined by “and”; a condition that tells them apart may be missing. Identical values can stand only once.

Tests used:
[1] = K mouse weights on study; assay type: in vivo; details: individual mice
[2] = test system: CRAF-bound RAS in BJeLR cells; assay: Cell-based RAS pulldown; design: species or system human
Summary of the method: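 BJeLR cells seeded 16 h before use in DMEM with 10% FBS. Medium then replaced with serum-free medium containing the test compound or a reference inhibitor (from 10 mM DMSO stocks), 24 h. c-RAF bound to RAS proteins was determined by pulldown.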

[3] = test system: pERK and pAKT in Hras^−/−; Nras^−/−; Kras^flox/flox MEFs; assay: Western blots of mouse embryo fibroblasts; assay type: cell-based; details: treatment for 0.6 h, 1 h or 16 h, EGF stimulated
Summary of the method: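 MEFs seeded at 0.25 million/well in DMEM with Glutamax, 10% heat-inactivated FBS and P/S, grown to 80% confluence, then serum-starved 24 h. Serum-free treatment with 5 μM test compound for 35 min or 1 h, or 2 μM for 16 h, then EGF 10 ng/ml for 15 min. Quantified as (phospho/tubulin)/(total/tubulin), normalised to DMSO.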

[4] = test system: wild-type mice; assay: Toxicity and body weight in wild-type mice; assay type: in vivo, mouse; details: individual mice
[5] = test system: Kras^lox/lox, Hras^−/−, Nras^−/− RERTn^ert/ert MEFs; assay: MEF cell number after treatment; assay type: cell-based, mouse; details: 6-well, 24 h treatment
Summary of the method: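 6-well format: 200,000 cells/well seeded 16 h beforehand. Medium replaced with medium containing test compound (from 10 mM DMSO stocks) at indicated concentrations. After 24 h, cells trypsinized and counted by Trypan Blue exclusion (Vi-Cell).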

[6] = test system: pERK and pAKT in BJeLR (HRAS^V12) cells; assay: Western blots of RAS signaling; assay type: cell-based, human
Summary of the method: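 Cells seeded 16 h before use in DMEM with 10% or 2% FBS plus P/S. Compound added in serum-free DMEM or DMEM 2% FBS for the indicated times. Lysis in HEPES pH 7.4 buffer with phosphatase and protease inhibitors; SDS-PAGE, PVDF transfer, Li-COR blocking, primary antibodies (1:1000) overnight at 4 °C.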

[7] = biological target: GDP complex of KRAS^G12D (Homo sapiens, UniProt P01116, G12D); assay: MST, GDP-bound KRAS^G12D; assay type: binding; details: compared with GppNHp-bound KRAS^G12D
[8] = Pharmacokinetic analysis in mice; assay type: in vivo, mouse; details: 20 mg/kg, plasma
Summary of the method: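 Plasma flash-frozen in liquid nitrogen, stored at −80 °C, and assayed by UPLC-MS-MS. Plasma from six untreated mice used for calibration and matrix correction. AUCINF calculated from t = 0 to infinity using calculated half-life and last measured concentration.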

[9] = test system: DLD-1 cells; assay: Pan-RAS siRNA knockdown and viability; assay type: cell-based, human; details: 24 h
Summary of the method: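 DLD-1 cells reverse-transfected in 6-well plates with siRNA pools against HRAS, KRAS and NRAS, or a non-targeting pool. Cells then re-suspended in serum-free RPMI and seeded at 10,000 cells/well in 384-well plates overnight. Dilution series added from 10× stocks in serum-free Opti-mem; 24 h incubation; viability by CellTiter-Glo.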

[10] = test system: pAKT (S473), pERK1/2 and cleaved caspase-3 in KP^f/fC pancreatic tumors; assay: KP^f/fC mouse pharmacodynamic study; assay type: in vivo; details: post- vs pre-treatment tumor samples
[11] = test system: HT-1080 cells; assay: Caspase 3/7 activation assay; assay type: cell-based, human; details: 24 h; compared with staurosporine
Summary of the method: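 HT-1080 cells seeded at 1,000 cells/well in 384-well plates. After 16 h, test compound was added as a dilution series, made from 50 mM DMSO stocks and transferred into assay wells at 1:5 dilution.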

[12] = test system: BRAF^V600E-CAAX-expressing MEF cells; assay: Viability assay in mouse embryo fibroblasts; assay type: cell-based
[13] = biological target: KRAS^G12D-GppNHp (Homo sapiens, UniProt P01116, G12D); assay: Isothermal titration calorimetry; assay type: binding
Summary of the method: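 Test compound in the cell at 200 µM (1.25% DMSO); protein in the syringe at 2.0 mM, DMSO-matched. Run at 25 °C: 19 × 2 µl injections, 180 s apart; reference power 5 µcal/sec.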

[14] = biological target: KRAS^G12D D38A (Homo sapiens, UniProt P01116, D38A/G12D); assay: MST, D38A point mutant; assay type: binding; details: compared with KRAS^G12D
[15] = test system: RALA-GTP in BJeLR cells; assay: RALA activation assay; assay type: cell-based, human
Summary of the method: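 BJeLR cells seeded 16 h before use in DMEM with 2% FBS, then given medium with test compound (from 10 mM DMSO stock) for 6 h. Cells washed twice with ice-cold 25 mM Tris, 100 mM NaCl, 1 mM TCEP, 5 mM MgCl2, 0.1% Tween-20 with protease inhibitor. RALA-GTP pulled down on beads, eluted in SDS buffer and blotted.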

[16] = Microsomal stability assay; assay type: in vitro ADME; details: mouse, over 120 minutes
Summary of the method: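 Liver microsomes incubated in 100 mM phosphate buffer, pH 7.4, supplemented with an NADPH-regenerating system (solutions A and B).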

NC1(C(=O)NCCCn2cc(-c3ccc(OC(F)(F)F)cc3)c3cc(CN4CCN(Cc5c(Cl)cccc5Cl)CC4)ccc32)CCNCC1 [compound 3144, 4-amino-N-(3-(5-((4-(2,6-dichlorobenzyl)piperazin-1-yl)methyl)-3-(4-(trifluoromethoxy)phenyl)-1H-indol-1-yl)propyl)piperidine-4-carboxamide]
K mouse weights ([1]; day 1 on study): 19.1 and 14.5 and 22.9 and 26.1 and 18.5 | K mouse weights ([1]; day 2 on study): 18.4 and 14.1 and 21.6 and 24.7 and 17.4 | K mouse weights ([1]; day 3 on study): 18.6 and 14.2 and 20.7 and 23.6 and 17 | K mouse weights ([1]; day 4 on study): 17.5 and 14.2 and 20.1 and 23.27 and 17.7 | K mouse weights ([1]; day 5 on study): 17.5 and 13.63 and 19.8 and 22.7 and 16.5 | CRAF-bound RAS [2]: decreased | pERK and pAKT abundance [3]: moderately decreased | WT mouse weights ([4]; day 1 on study): 21.36 and 20.39 and 22.08 and 23.6 and 25 | WT mouse weights ([4]; day 2 on study): 20 and 18.8 and 20.6 and 22.7 and 23.38 | WT mouse weights ([4]; day 3 on study): 20 and 18.4 and 20.1 and 21.87 and 22.16 | WT mouse weights ([4]; day 4 on study): 20.77 and 17.4 and 19 and 21.08 and 23 | WT mouse weights ([4]; day 5 on study): 20.78 and 17.27 and 18.6 and 21.4 and 22.18 | concentrations not reducing the number of MEFs below the starting number [5]: below 3 μM | EGF-induced pAKT and pERK abundance [6]: suppressed to a degree | pERK and pAKT abundance [6]: somewhat decreased | affinity for the GDP complex [7]: reduced affinity | Tlast ([8]; IP, male C57BL/6 mice): 12 h | Tlast ([8]; IV, male C57BL/6 mice): 12 h | HL_Lambda_z ([8]; PO, male C57BL/6 mice): >12 h | Tlast ([8]; PO, male C57BL/6 mice): 12 h | AUC(0-inf) ([8]; male, C57BL/6, mouse, po): 5650 ng·h/mL | concentration up to which cells were resistant ([9]; DLD-1 (KRAS^G13D), high cell density, no RAS knockdown): > 20 µM | effect of combined HRAS, NRAS and KRAS knockdown on compound lethality ([9]; si-panRAS vs non-targeting siRNA, CellTiter-Glo): sensitization | cleaved caspase-3 in tumor [10]: modest increase | pAKT (S473) and pERK1/2 in tumor ([10]; 30 mg/kg IP once daily): decrease | caspase activity [11]: induced caspase activity to a similar level as staurosporine | concentrations showing lethality ([12]; BRAF^V600E-CAAX-expressing MEFs): ≥ 20 µM | sensitivity after Kras excision and BRAF^V600E-CAAX introduction ([12]; compared with Kras^lox/lox MEFs): resistance | Kd [13]: 17.8 ± 4.5 µM | binding affinity to D38A mutant [14]: reduced binding affinity | RALA-GTP [15]: decreased | stability in liver microsomes [16]: relatively stable
